Assay results from different studies.
Target: Aurora kinase A (AURKA, Homo sapiens, UniProt O14965)
One construct used (O14965 1-403): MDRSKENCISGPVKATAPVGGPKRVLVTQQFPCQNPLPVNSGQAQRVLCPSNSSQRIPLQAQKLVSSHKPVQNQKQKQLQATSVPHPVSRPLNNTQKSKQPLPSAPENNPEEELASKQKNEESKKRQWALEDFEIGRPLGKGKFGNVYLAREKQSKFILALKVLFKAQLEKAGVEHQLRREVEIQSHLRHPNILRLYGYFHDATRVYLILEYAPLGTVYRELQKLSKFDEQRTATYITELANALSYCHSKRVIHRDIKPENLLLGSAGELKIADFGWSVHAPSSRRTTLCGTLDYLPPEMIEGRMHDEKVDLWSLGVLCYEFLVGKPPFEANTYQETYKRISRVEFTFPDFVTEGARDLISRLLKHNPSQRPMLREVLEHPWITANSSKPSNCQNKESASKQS

SMILES | assay | system | setting | measurement | result
COc1cc(Cl)c(C(=O)N[C@@H](CN[C@H]2CC[C@@H](N)CC2)Cc2ccc(C#N)cc2)cc1-c1ccc(CN[C@H](C)c2ccc(C)cc2)o1 | enzyme activity, inhibitor | – | 1 µM | remaining activity | 98%
CC(C)c1ccc(NC(=O)c2cccs2)c(-c2nc3ccccc3[nH]c2=O)c1 | enzyme activity, inhibitor | – | 1 µM | activity vs control | 83%
CN(c1ccnc(CNc2nc(Nc3ccc4c(c3)CC(=O)N4)ncc2C(F)(F)F)n1)S(C)(=O)=O | cell-free assay, competition with immobilised ligand | – | 1 µM | remaining binding | 14%
COc1cc(Nc2cnc(C#N)c(O[C@H](C)CN(C)C)n2)ncc1-c1cnn(C)c1 | enzyme activity, inhibitor, radiometric | – | 10 µM | remaining activity | 48%
COc1cc2ncnc(Nc3ccc(Oc4ccccc4)cc3C)c2cc1OC | enzyme activity, inhibitor | – | 1 µM | inhibition | 8%
Cc1ccc(C(=O)NCc2ccsc2)cc1C#Cc1cn(C(C)C)c2ncnc(N)c12 | enzyme activity, inhibitor | – | 1 µM | activity vs control | 50%
Cc1cc(NC(=O)c2cccc3cc(-c4cccc5[nH]nc(N)c45)ccc23)ccc1F | enzyme activity, inhibitor | – | 0.1 µM | activity vs control | 95%
CC(C)(C)c1nc2c(s1)c1nc(N)ncc1c1ccc(NS(=O)(=O)c3c(F)cccc3F)c(F)c12 | enzyme activity, inhibitor, radiometric | – | 1 µM | remaining activity | 103%
CNC(=O)c1cc(Oc2ccc(NC(=O)Nc3ccc(Cl)c(C(F)(F)F)c3)cc2)ccn1 | enzyme activity, inhibitor | – | 0.3 µM | inhibition | 16%
Cc1cnc(NC2CCOCC2)nc1-n1cnc(C(=O)NC(CN)c2cc(F)cc(Cl)c2)c1 (centres unmarked) | enzyme activity, inhibitor, radiometric | – | 1 µM | remaining activity | 48%
O=Nc1c(-c2c(O)[nH]c3ccccc23)[nH]c2ccccc12 | cell-free assay | – | 0.5 µM | remaining signal | 21.3%
Cn1c(=O)n(-c2ccc(C(C)(C)C#N)cc2)c2c3cc(-c4cnc5ccccc5c4)ccc3ncc21 | enzyme activity, inhibitor | – | 10 µM | remaining activity | 104%
CCC(=N\O)/C(C)=C/c1ccc(F)cc1 | cell-free assay, competition with immobilised ligand | – | 1 µM | remaining binding | 100%
CNc1cc(Oc2cc(C(=O)Nc3cc(N4CCN(C)CC4)cc(C(F)(F)F)c3)ccc2C)ncn1 | target engagement in cells, inhibitor, chemoproteomics | Huh-7 | 1 µM | inhibition | -45.4%
O=C(Nc1cnc(Oc2ccc(F)cc2)nc1)N1CCc2ncccc2[C@@H]1c1ccc(F)cc1 | cell-free assay, competition with immobilised ligand | – | 1 µM | remaining binding | 100%
Cc1ccc(Nc2nccc(N(C)c3ccc4c(C)n(C)nc4c3)n2)cc1S(N)(=O)=O | enzyme activity, inhibitor | – | 0.3 µM | inhibition | 73%

SMILES | assay | system | setting | measurement | result
CS(=O)(=O)c1cc(C2(NC(=O)c3cncc4c3cnn4-c3ccc(F)cc3)CC2)ccn1 | cell-free assay, competition with immobilised ligand | – | 1 µM | remaining binding | 89%
CCN(CC)CCNC(=O)c1c(C)[nH]c(/C=C2\C(=O)Nc3ccc(F)cc32)c1C | enzyme activity, inhibitor | – | 0.3 µM | inhibition | 28%
Cc1[nH]c(/C=C2\C(=O)Nc3ccc(F)cc32)c(C)c1C(=O)N[C@H]1CCN(C(=O)N(C)C)C1 | enzyme activity, inhibitor | – | 0.1 µM | remaining activity | 82%
CNc1cccc2cc(C(=O)Nc3ccc(C(=O)O)cc3)c(=O)[nH]c12 | enzyme activity, inhibitor | – | 10 µM | inhibition | 16%
CCN(CC)CCNC(=O)c1c(C)[nH]c(/C=C2\C(=O)Nc3ccc(F)cc32)c1C | enzyme activity, inhibitor | – | 1 µM | remaining activity | 43%
Cc1c[nH]c2nccc(Oc3c(F)cc(Nc4cc(Cl)nc(N)n4)cc3F)c12 | cell-free assay, competition with immobilised ligand | – | 0.1 µM | remaining binding | 94%
CCN(CC)c1ccc(C2=NNC(=O)CC2C)cc1[N+](=O)[O-] (centres unmarked) | enzyme activity, inhibitor | – | 10 µM | remaining activity | 93%
O=C(N1CCS(=O)(=O)CC1)N1C[C@H](c2ccc(OC(F)(F)F)cc2)C[C@H](c2nc(C3CC3)no2)C1 | cell-free assay, competition with immobilised ligand | – | 1 µM | remaining binding | 100%
CSc1nc(C)c(-c2ccnc(Nc3ccc(N4CCOCC4)cc3)c2)[nH]1 | enzyme activity, inhibitor | – | 10 µM | inhibition | 40.6%
CC1=C(C#N)C(c2ccc3c(c2)c(NC(=O)c2ccccc2C)nn3C)C(C#N)=C(C)N1 | cell-free assay, competition with immobilised ligand | – | 1 µM | remaining binding | 61%
N#CCCc1ccc2c(c1)-c1[nH]c3ccc([N+](=O)[O-])cc3c1CC(=O)N2 | cell-free assay | – | 0.5 µM | remaining signal | 78.7%
Cc1sc(C(=O)NC2COC2)cc1-n1cc(NC(=O)Nc2c(F)cccc2Cl)cn1 | enzyme activity, inhibitor | – | 10 µM | remaining activity | 88.4%
CS(=O)(=O)Nc1cccc(-c2csc(NC(=O)CSc3nc4nccnc4c(=O)n3CCc3ccccc3)n2)c1 | enzyme activity, inhibitor | – | 10 µM | inhibition | 0%
CC/C(=N\NC(=O)NCc1cccc(O)c1)c1ccc(O)c(C)c1O | enzyme activity, inhibitor | – | 0.1 µM | inhibition | 5.9%
CS(=O)(=O)N1CCCC(NC(=O)[C@H](CCC2CCCCC2)NC(=O)c2ccc(CNC(=O)c3cnc4ccccn34)cc2)C1 (some centres unmarked) | cell-free assay, competition with immobilised ligand | – | 0.1 µM | remaining binding | 100%
O=C1Nc2ccc(Cl)cc2C1=Cc1cc(Cl)c(O)c(Cl)c1 | cell-free assay | – | 0.5 µM | remaining signal | 64.2%
